Active and inactive are the calls of the source. No cut-off for these calls is given here.

Data on eight compounds can be found in ChEMBL document CHEMBL4351017, “Selenocoumarins as new multitarget antiproliferative agents: Synthesis, biological evaluation and in silico calculations” (Eur J Med Chem, 2019).

The test system of series [1] is SW1573. Kind of series: Resistance factor, ratio of GI50 for antiproliferative activity against human SW1573 cells over-expressing P-gp incubated for 48 hrs in presence of P-gp and CYP3A4/5 inhibitor verapamil by sulforhodamine assay to GI50 for antiproliferative activity against human SW1573 cells incubated for 48 hrs in presence of P-gp and CYP3A4/5 inhibitor verapamil by sulforhodamine B assay. The series is classed as functional. In outline:
(§1)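 Resistance factor: GI50 in SW1573/PGP divided by GI50 in wild-type SW1573. Both came from 48 h exposure, with or without 10 µM verapamil. GI50 values are from at least two independent experiments.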

Another series concerns T47D. Kind of series: Antiproliferative activity against human T47D cells assessed as growth inhibition measured after 48 hrs by sulforhodamine B assay. The series is classed as functional. Put shortly: (§2)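 NCI protocol with minor modifications. DMSO stocks at 40 mM. Cells exposed for 48 h to serial decimal dilutions, 0.001–100 µM. GI50 in µM from at least two independent experiments, with SD.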

Series [2] has as its system SW1573. The series is described as follows: Resistance factor, ratio of GI50 for antiproliferative activity against human SW1573 cells over-expressing P-gp incubated for 48 hrs in absence of P-gp and CYP3A4/5 inhibitor verapamil by sulforhodamine B assay to GI50 for antiproliferative activity against human SW1573 cells incubated for 48 hrs in absence of P-gp and CYP3A4/5 inhibitor verapamil by sulforhodamine B assay. The series is classed as functional. In outline: as §1
Background: The SRB assay estimates cell density from bound dye.

Series [3] is described as follows: Cytotoxicity against human hTERT-BJ cells assessed as growth inhibition measured after 48 hrs by sulforhodamine B assay. The series is classed as cell-based. The settings on record: hTERT-BJ cells. In outline: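 NCI protocol with minor modifications. Human tumour lines or fibroblasts in RPMI 1640 with 1 mM glutamine, 5% FBS and antibiotics, 37 °C, 5% CO2, low passage. DMSO stocks at 40 mM. Cells exposed for 48 h to serial decimal dilutions, 0.001–100 µM. GI50 in µM from at least two independent experiments, with SD.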

In another series the test system is A549. The series is described as follows: Antiproliferative activity against human A549 cells assessed as growth inhibition measured after 48 hrs by sulforhodamine B assay. The series is classed as functional. The following applies: A549, 48 h. Put shortly: as §2
The next series relates to HBL-100. Kind of series: Antiproliferative activity against human HBL100 cells assessed as growth inhibition measured after 48 hrs by sulforhodamine B assay. The series is classed as functional. The settings on record: HBL-100, 48 h. In outline: as §2
For series [4], the system named is SW1573. Kind of series: Antiproliferative activity against human SW1573 cells incubated for 48 hrs in presence of P-gp and CYP3A4/5 inhibitor verapamil by sulforhodamine B assay. The settings on record: SW1573, 48 h. The series is classed as functional. Put shortly:
(§3)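 Wild-type and P-gp-overexpressing SW1573 cells were grown in RPMI 1640 with 1 mM glutamine, 5% FBS and antibiotics at 37 °C. Cells were exposed for 48 h to serial decimal dilutions, 0.001–100 µM, with or without 10 µM verapamil. GI50 values come from at least two independent experiments, with SD.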

The test system of the next series is WiDr. The series is described as follows: Antiproliferative activity against human WiDr cells assessed as growth inhibition measured after 48 hrs by sulforhodamine B assay. The series is classed as functional. Put shortly:
as §2

The subject of series [5] is HeLa. Kind of series: Antiproliferative activity against human HeLa cells assessed as growth inhibition measured after 48 hrs by sulforhodamine B assay. The series is classed as functional. Put shortly:
as §2

The test system of series [6] is HeLa. The series is described as follows: Anticancer activity against human HeLa cells assessed as increase in ROS production at 10 uM measured after 48 hrs by ROS-GloTM H2O2 assay. The series is classed as functional, cell-based. Put shortly:
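HeLa cells in RPMI 1640 with 1 mM glutamine, 5% FBS and antibiotics, 37 °C, 5% CO2. Exposed to compound at 1 or 10 µM for 48 h. ROS (H2O2) read with a non-lytic, HRP-free luminescent kit per the manufacturer.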

In series [7] the test system is SW1573. The series is described as follows: Antiproliferative activity against human SW1573 cells over-expressing P-gp incubated for 48 hrs in absence of P-gp and CYP3A4/5 inhibitor verapamil by sulforhodamine B assay. The series is classed as functional. The settings on record: SW1573, 48 h. In outline:
as §3

The subject of series [8] is SW1573. The series is described as follows: Antiproliferative activity against human SW1573 cells over-expressing P-gp incubated for 48 hrs in presence of P-gp and CYP3A4/5 inhibitor verapamil by sulforhodamine B assay. The following applies: SW1573, 48 h. The series is classed as functional. In outline:
as §3

For series [9], the system named is SW1573. The series is described as follows: Antiproliferative activity against human SW1573 cells incubated for 48 hrs in absence of P-gp and CYP3A4/5 inhibitor verapamil by sulforhodamine B assay. The series is classed as functional. The following applies: SW1573, 48 h. Put shortly:
as §3

For `Cc1cc(=O)oc2cc(NC(=[Se])Nc3ccc(C(F)(F)F)cc3)ccc12`, the results for the RatioGI50 in the series with SW1573 [1] and in the series with SW1573 [2] were 0.9 and 1.2, respectively. The 50% growth inhibitory concentration (GI50) was 8.7 µM in the series on T47D; 8.6 µM with A549; 13 µM with HBL-100; 26 µM in the series on SW1573 [4]; 6 µM in the series with WiDr; 21 µM in the series with HeLa [5]. The GI50 is 24 µM in the series on SW1573 [7], 22 µM in the series with SW1573 [8] and 20 µM in the series with SW1573 [9]. The concentration for 50% growth inhibition (GI50) at 48 h in series [3] was found to be 32 µM. Besides, the result in the series on HeLa [6] was Active.

On to `CC(=O)O[C@H]1C(=O)[C@@]2(C)[C@H]([C@H](OC(=O)c3ccccc3)[C@]3(O)C[C@H](OC(=O)[C@H](O)[C@@H](NC(=O)c4ccccc4)c4ccccc4)C(C)=C1C3(C)C)[C@]1(OC(C)=O)CO[C@@H]1C[C@@H]2O` [PACLITAXEL], for which the RatioGI50 in the series with SW1573 [1] is listed as 3. In addition, the GI50 was 0.0016 µM with SW1573 [4], 0.196 µM in the series on SW1573 [7], 0.0042 µM in the series on SW1573 [8] and 0.0015 µM with SW1573 [9].

On to `CCOC(=[Se])Nc1ccc2c(C)cc(=O)oc2c1`, for which the GI50 in the series on T47D, in the series with A549, with HBL-100, in the series on WiDr and with HeLa [5] was more than 100 µM each time.

Take `COc1ccc(NC(=[Se])Nc2ccc3c(C)cc(=O)oc3c2)cc1`: the RatioGI50 with SW1573 [1] worked out at 2.5; in the series with SW1573 [2], 1.7. In addition, the GI50 with T47D worked out at 33 µM; in the series on A549, 28 µM; in the series with HBL-100 it was 38 µM; with SW1573 [4], 10 µM; in the series with WiDr, 23 µM; in the series with HeLa [5], 35 µM. In addition, the GI50 in the series with SW1573 [7] was determined as 24 µM; in the series on SW1573 [8], 25 µM; in the series with SW1573 [9], 14 µM. In addition, the GI50 at 48 h in [3] was more than 100 µM. Further, in the series on HeLa [6], the result was Active.

`Cc1cc(=O)oc2cc(NC(=[Se])Nc3ccccc3)ccc12`: the RatioGI50 in the series with SW1573 [1] is 0.8; with SW1573 [2] it was 0.9. The GI50 with T47D was determined as 24 µM; in the series with A549 it was 28 µM; with HBL-100 it was 28 µM; in the series with SW1573 [4], 25 µM; in the series on WiDr, 34 µM; with HeLa [5], 24 µM. In addition, the GI50 in the series on SW1573 [7] amounted to 21 µM; with SW1573 [8] it was 21 µM; in the series on SW1573 [9] it was 23 µM. The GI50 at 48 h in series [3] is more than 100 µM. Further, the outcome with HeLa [6] was Active.

On to `CC[C@]1(O)C[C@@H]2CN(CCc3c([nH]c4ccccc34)[C@@](C(=O)OC)(c3cc4c(cc3OC)N(C)[C@H]3[C@@](O)(C(=O)OC)[C@H](OC(C)=O)[C@]5(CC)C=CCN6CC[C@]43[C@@H]65)C2)C1` [VINBLASTINE], for which the RatioGI50 with SW1573 [1] was determined as 1. The 50% growth inhibitory concentration (GI50) is 0.0008 µM in the series on SW1573 [4], 2.05 µM in the series on SW1573 [7], 0.001 µM in the series on SW1573 [8] and 0.0009 µM in the series with SW1573 [9].

As to `COC(=[Se])Nc1ccc2c(C)cc(=O)oc2c1`, the 50% growth inhibitory concentration (GI50) with T47D is more than 100 µM; in the series with A549 it was more than 100 µM; in the series with HBL-100, more than 100 µM; with WiDr it was more than 100 µM; in the series with HeLa [5], 78 µM.

Take `CCCOC(=[Se])Nc1ccc2c(C)cc(=O)oc2c1`: the RatioGI50 was found to be 3 in the series on SW1573 [1] and 2 with SW1573 [2]. The concentration for 50% growth inhibition (GI50) was found to be 41 µM with T47D; 37 µM in the series with A549; 34 µM in the series with HBL-100; 12 µM with SW1573 [4]; 42 µM in the series with WiDr; 23 µM with HeLa [5]. For the same compound, the GI50 came out at 32 µM in the series on SW1573 [7], 35 µM in the series with SW1573 [8] and 16 µM with SW1573 [9]. Further, in series [3], the 50% growth inhibitory concentration (GI50) at 48 h stood at 33 µM. Also, the result in the series with HeLa [6] was Active.

As usually defined, the GI50 is the concentration giving 50% growth inhibition.
